From ChEMBL document CHEMBL4840314, “Optimization of peptide-based inhibitors targeting the HtrA serine protease in Chlamydia: Design, synthesis and biological evaluation of pyridone-based and N-Capping group-modified analogues” (Eur J Med Chem, 2021)
The source made the active and inactive calls. The calls are words filed in the database; no cut-off is given here.

How the values were obtained:
Chlamydia pecorum [1] = test: Antibacterial activity against Chlamydia pecorum G (MC/MarsBar;CpG) infected in McCoy B cells assessed as log reduction in infectivity unit at 25 uM measured after 44 hrs; type: functional, organism-based; settings: VR629 G (MC/MarsBar;CpG)
How it was run: (§1)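 C. trachomatis D was grown in HEp-2 cells and C. pecorum G in McCoy B cells, in high-glucose DMEM with 10% heat-inactivated FCS, 4 mM alanyl-glutamine, streptomycin and gentamicin. Cells were seeded at 20,000/well 24 h before infection, at MOI 12 (CtD) or MOI 4 (CpG). Infection was synchronised by centrifugation at 500×g, 28 °C, 30 min. Dose series added 16 h PI, with 1% DMSO and media controls. Read-out was IFU/mL; n=3.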

HEp-2 [2] = test: Cytotoxicity against human HEp-2 cells assessed as reduction in MTS absorbance at 100 uM by MTS assay; type: cell-based; design: scale not given: the % may be the effect or the level left; settings: hep-2, 100 µM
How it was run: (§2)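 HEp-2 cells were seeded at 5000/well and treated 24 h later with compound (two doses) alongside 1% DMSO and media controls, in triplicate. After 24 h treatment, medium was replaced with fresh supplemented DMEM. MTS/PMS was added for 4 h and absorbance read at 490 nm. Results are expressed as % MTS reduction relative to 1% DMSO-treated cells.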

Chlamydia pecorum [3] = test: Antibacterial activity against Chlamydia pecorum G (MC/MarsBar;CpG) infected in McCoy B cells assessed as reduction in bacterial titer at 50 to 100 uM measured after 44 hrs; type: functional, organism-based; settings: VR629 G (MC/MarsBar;CpG), dose 50-100 µM; how it was run: as §1
Chlamydia trachomatis [4] = test: Antibacterial activity against Chlamydia trachomatis D (D/UW-3/Cx; CtD) infected in HEp-2 cells assessed as reduction in bacterial titer at 50 to 100 uM measured after 44 hrs; type: functional, organism-based; settings: dose 50-100 µM; how it was run: as §1
Chlamydia trachomatis [5] = test: Antibacterial activity against Chlamydia trachomatis D (D/UW-3/Cx; CtD) infected in HEp-2 cells assessed as log reduction in infectivity unit at 25 uM measured after 44 hrs; type: functional; how it was run: as §1
HEp-2 [6] = test: Cytotoxicity against human HEp-2 cells assessed as decrease in cell integrity at 100 uM by LDH assay; type: cell-based; design: scale not given: the % may be the effect or the level left; settings: hep-2, 100 µM
How it was run: (§3)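 HEp-2 cells were seeded at 5000/well and treated 24 h later at two doses, with 1% DMSO and media-only controls, in triplicate, for 8 h. Maximum-release wells were lysed with 0.8% Triton X-100 45 min before supernatant collection. Supernatant was incubated with CytoTox reagent for 30 min, then stop solution, and read at A490. Extracellular LDH is given as % of maximum release.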

[7] = biological target: T1, Probable periplasmic serine endoprotease DegP-like (Chlamydia trachomatis, UniProt P18584); test: Inhibition of recombinant ctHtrA serine protease using MeOCoum-ENLHLPLPI1F-D as substrate pretreated for 10 min followed by substrate addition and measured after 30 minutes
T1 sequence (P18584 whole entry): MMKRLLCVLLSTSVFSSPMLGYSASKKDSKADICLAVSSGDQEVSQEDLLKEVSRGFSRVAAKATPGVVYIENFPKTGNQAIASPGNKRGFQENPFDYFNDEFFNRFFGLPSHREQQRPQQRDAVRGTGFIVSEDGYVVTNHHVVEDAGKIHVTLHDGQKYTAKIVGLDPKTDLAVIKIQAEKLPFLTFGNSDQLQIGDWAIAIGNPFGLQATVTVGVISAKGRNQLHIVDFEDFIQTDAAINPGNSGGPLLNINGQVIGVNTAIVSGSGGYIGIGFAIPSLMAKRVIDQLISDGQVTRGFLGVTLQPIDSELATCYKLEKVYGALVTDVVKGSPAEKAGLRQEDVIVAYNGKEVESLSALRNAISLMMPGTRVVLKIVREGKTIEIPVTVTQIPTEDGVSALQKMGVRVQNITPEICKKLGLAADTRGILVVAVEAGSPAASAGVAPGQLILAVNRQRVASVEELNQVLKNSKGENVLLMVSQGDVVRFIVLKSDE
How it was run: (§4)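 Recombinant CtHtrA was tested against a six-dose inhibitor series in 50 mM Tris, 20 mM MgCl₂, pH 7.0. Plates were shaken before each of multiple reads per well. Each dose was run in triplicate, with a JO146 dose series (n=3) and DMSO controls (n=6). Relative inhibition is IC50(JO146)/IC50(compound), because IC50 varied between batches.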

Neutrophil elastase = biological target: T2, Neutrophil elastase (Homo sapiens, UniProt P08246); test: Inhibition of human neutrophil elastase using methoxysuccinyl-Ala-Ala-Pro-Val-pNA as substrate incubated for 15 min
T2 sequence (P08246 whole entry): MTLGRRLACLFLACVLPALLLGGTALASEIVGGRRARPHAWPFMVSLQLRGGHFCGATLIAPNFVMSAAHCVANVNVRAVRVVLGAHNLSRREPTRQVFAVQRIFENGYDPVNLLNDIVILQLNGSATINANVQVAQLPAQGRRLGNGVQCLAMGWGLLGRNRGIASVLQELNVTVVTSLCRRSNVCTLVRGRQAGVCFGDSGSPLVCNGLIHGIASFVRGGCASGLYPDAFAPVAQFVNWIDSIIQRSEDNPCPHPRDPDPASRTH

Staphylococcus aureus = test: Antibacterial activity against Staphylococcus aureus assessed as growth inhibition at 50 uM; type: functional, organism-based
How it was run: (§5)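 Broth microdilution MIC in cation-adjusted Mueller Hinton broth. Compound was 2-fold serially diluted from 32 µg/mL (approx. 50 µM) to 0.015 µg/mL. The inoculum was about 5×10⁵ CFU/mL from overnight cultures. Plates were incubated at 37 °C with shaking for 24 h. MIC was the lowest concentration without growth; technical triplicate.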

HEp-2 [8] = test: Cytotoxicity against human HEp-2 cells assessed as decrease in cell integrity at 25 uM by LDH assay; type: cell-based; design: scale not given: the % may be the effect or the level left; settings: hep-2, 25 µM; how it was run: as §3
Pseudomonas aeruginosa = test: Antibacterial activity against Pseudomonas aeruginosa assessed as growth inhibition at 50 uM; type: functional, organism-based
How it was run: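 P. aeruginosa PAO1 was grown overnight in fluorescent broth (pH 7.0) at 37 °C with shaking, diluted 1/1000 with added MgSO₄, and given compound at 50 or 100 µM final. DMSO controls were 0.5% or 1%. OD600 and fluorescence (ex 405/em 460 nm) were read every 15 min for 24 or 48 h. Pyoverdine was quantified as area under the curve.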

Escherichia coli = test: Antibacterial activity against Escherichia coli assessed as growth inhibition at 50 uM; type: functional, organism-based; how it was run: as §5
[9] = biological target: T3, Probable periplasmic serine endoprotease DegP-like (Chlamydia trachomatis) (UniProt P18584); test: Ratio of JO146 IC50 to test compound IC50 for inhibition of recombinant ctHtrA serine protease using Me0Coum-ENLHLPLPI1F-D as substrate pretreated for 10 minutes followed by substrate addition and measured after 30 minutes; how it was run: as §4
T3 sequence (whole entry): T1 sequence (P18584 whole entry)

HEp-2 [10] = test: Cytotoxicity against human HEp-2 cells assessed as reduction in MTS absorbance at 25 uM by MTS assay; type: cell-based; settings: hep-2, 25 µM; how it was run: as §2

SMILES | Activity (Chlamydia pecorum [1]) | Activity (HEp-2 [2]) | Activity (Chlamydia pecorum [3]) | Activity (Chlamydia trachomatis [4]) | Activity (Chlamydia trachomatis [5]) | Activity (HEp-2 [6]) | IC50 [7] | IC50 (Neutrophil elastase) | Activity (Staphylococcus aureus) | Activity (HEp-2 [8]) | Activity (Pseudomonas aeruginosa) | Activity (Escherichia coli) | Ratio IC50 [9] | Activity (HEp-2 [10])
CC(C)C(NC(=O)C(C)n1cccc(NC(=O)OC(C)(C)C)c1=O)P(=O)(Oc1ccccc1)Oc1ccccc1 (configuration not stated) | Active | <= 25% | Active | Active | Active |  |  |  |  |  |  |  |  | 
CCC(C)C(NC(=O)C(C)n1cccc(NC(=O)OC(C)(C)C)c1=O)P(=O)(Oc1ccccc1)Oc1ccccc1 (configuration not stated) | Active | <= 25% |  |  | Active | < 10% | 128 µM |  |  |  |  |  |  | 
CC(C)C(NC(=O)[C@@H]1CCCN1C(=O)[C@@H](NC(=O)OC(C)(C)C)C(C)(C)C)P(=O)(Oc1ccccc1)Oc1ccccc1 (some centres not stated) |  |  |  |  |  |  | 9.3 µM | 3.02 µM | inactive | <= 3.4% | inactive | inactive | 1.34 | 
CC(C)C(NC(=O)Cn1cccc(NC(=O)Oc2ccccc2)c1=O)P(=O)(Oc1ccccc1)Oc1ccccc1 (configuration not stated) | Active | <= 25% | Active | Active | Active |  |  |  |  |  |  |  |  | 
CCC(C)C(NC(=O)Cn1cccc(NC(=O)Oc2ccccc2)c1=O)P(=O)(Oc1ccccc1)Oc1ccccc1 (configuration not stated) | Active | <= 25% |  |  | Active |  |  |  |  |  |  |  |  | 
CCC(C)C(NC(=O)[C@@H]1CCCN1C(=O)[C@@H](NC(=O)OCc1ccccc1)C(C)(C)C)P(=O)(Oc1ccccc1)Oc1ccccc1 (some centres not stated) |  | Toxic | Active | Active |  |  | 24.9 µM |  |  | <= 3.4% |  |  |  | Non-Toxic
CC(C)C(NC(=O)[C@@H]1CCCN1C(=O)[C@@H](NC(=O)OCc1ccccc1)C(C)(C)C)P(=O)(Oc1ccccc1)Oc1ccccc1 (some centres not stated) |  | Toxic |  |  |  |  |  |  |  | <= 3.4% |  |  |  | Non-Toxic
CC(C)C(NC(=O)C(C)n1cccc(NC(=O)Oc2ccccc2)c1=O)P(=O)(Oc1ccccc1)Oc1ccccc1 (configuration not stated) | Active | <= 25% | Active | Active | Active |  | 41.8 µM |  |  |  |  |  |  | 
CCC(C)C(NC(=O)[C@@H]1CCCN1C(=O)[C@@H](NC(=O)NC(C)(C)C)C(C)(C)C)P(=O)(Oc1ccccc1)Oc1ccccc1 (some centres not stated) |  | Toxic |  |  |  |  |  |  |  | <= 3.4% |  |  |  | Non-Toxic
CC(C)C(NC(=O)[C@@H]1CCCN1C(=O)[C@@H](NC(=O)OC(C)(C)C)C(C)C)P(=O)(Oc1ccccc1)Oc1ccccc1 (some centres not stated) | Active | <= 25% |  |  | Active |  | 12.5 µM | 1.15 µM | inactive | <= 3.4% | inactive | inactive | 1 | 
CC(C)C(NC(=O)[C@@H]1CCCN1C(=O)[C@@H](NC(=O)NC(C)(C)C)C(C)(C)C)P(=O)(Oc1ccccc1)Oc1ccccc1 (some centres not stated) |  | Toxic |  |  |  |  |  |  |  | <= 3.4% |  |  |  | Non-Toxic
CCC(C)C(NC(=O)[C@@H]1CCCN1C(=O)[C@@H](NC(=O)OC(C)(C)C)C(C)(C)C)P(=O)(Oc1ccccc1)Oc1ccccc1 (some centres not stated) |  |  |  |  |  |  | 10.3 µM | 13.5 µM | inactive | <= 3.4% | inactive | inactive | 1.22 | 
CCC(C)C(NC(=O)[C@@H]1CCCN1C(=O)[C@@H](NC(=O)C(C)(C)C)C(C)(C)C)P(=O)(Oc1ccccc1)Oc1ccccc1 (some centres not stated) | Active | Toxic |  |  | Active |  |  |  |  | <= 3.4% |  |  |  | Non-Toxic
CCC(C)C(NC(=O)C(C)n1cccc(NC(=O)Oc2ccccc2)c1=O)P(=O)(Oc1ccccc1)Oc1ccccc1 (configuration not stated) | Active | <= 25% |  |  | Active |  | 19.8 µM |  |  |  |  |  |  | 
